The source of these data is article PMC5092235 (Journal of medicinal chemistry, 2016).

A short description of data set [1]: Caco-2 membrane permeability studies. Format: in vitro ADME. The following applies: for cellular permeability: Caco-2 cells; for efflux ratio: human, Caco-2.
The subject of data set [2] is MLL-AF9 transformed murine bone marrow cells. Put plainly: MTT cell viability assay in MLL-AF9 transformed murine bone marrow cells. The data set is classed as cell-based. As to conditions: for SI, selectivity index: ratio of GI50 values measured in HM-2 cells (control cell line) and MLL-AF9 transformed cells; for GI50: read-out: GI50 MLL-AF9, MTT cell viability assay, 7 days of treatment.

Data set [3] is described as follows: Pharmacokinetic studies in mice. The following applies: 24 h experiments (31: 8 h experiment); for Clobs: mice; for half-life: female, C57BL/6, mouse, plasma, T1/2, mice. The data set is classed as in vivo, mouse.
Another data set has as its system panel of kinases. The experiment in a line: Kinase profiling. The data set is classed as biochemical.
The test system of another data set is panel of GPCRs. The experiment in a line: GPCR profiling.
The next data set has as its target T1, menin (Homo sapiens, UniProt O00255).
T1 sequence (O00255 1-610): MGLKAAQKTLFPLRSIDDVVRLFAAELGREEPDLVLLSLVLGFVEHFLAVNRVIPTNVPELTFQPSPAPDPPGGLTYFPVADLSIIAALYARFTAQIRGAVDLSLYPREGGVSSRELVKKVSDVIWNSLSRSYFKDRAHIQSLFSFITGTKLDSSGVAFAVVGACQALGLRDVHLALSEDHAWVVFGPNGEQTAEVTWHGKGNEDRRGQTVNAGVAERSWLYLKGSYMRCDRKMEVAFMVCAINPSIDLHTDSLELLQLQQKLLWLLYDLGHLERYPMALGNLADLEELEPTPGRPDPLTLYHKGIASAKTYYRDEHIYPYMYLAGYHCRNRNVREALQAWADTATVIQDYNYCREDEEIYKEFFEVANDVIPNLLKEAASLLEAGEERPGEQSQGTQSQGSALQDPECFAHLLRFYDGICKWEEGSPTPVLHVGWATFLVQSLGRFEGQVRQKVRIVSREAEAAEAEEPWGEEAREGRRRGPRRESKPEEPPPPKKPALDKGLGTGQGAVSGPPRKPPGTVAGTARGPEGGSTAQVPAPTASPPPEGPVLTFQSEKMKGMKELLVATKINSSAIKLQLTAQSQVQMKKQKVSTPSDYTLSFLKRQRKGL
Put plainly: Isothermal titration calorimetry, binding to menin.

The subject of data set [4] is Hoxa9/Meis1 (HM-2) transformed murine bone marrow cells. Put plainly: MTT cell viability assay in Hoxa9/Meis1. As to conditions: up to 6 μM, 7 days. Format: cell-based.
For another data set, the system named is HL-60 cells. The experiment in a line: MTT cell viability assay in HL-60 control cell line. Format: cell-based, human. The following applies: up to 6 μM, 7 days. The method, boiled down:
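MTT viability over 7 days at 37 °C. Cells were grown in RPMI-1640 with 10% FBS, penicillin/streptomycin and NEAA, then seeded at 2 × 10^5/mL (HL-60) or 1 × 10^5/mL (MV4;11, MOLM-13). They were treated with test compound or 0.25% DMSO. On day 4 the medium was changed, viable cells were reset to the starting density, and compound was resupplied. Absorbance was read at 570 nm in quadruplicate, with runs repeated 2–3 times; mean and SD are reported.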

The test system of data set [5] is Hoxa9, Meis1 and Itgam expression in MLL-AF9 transformed BMCs. Put plainly: qRT-PCR gene expression in MLL-AF9 transformed murine bone marrow cells. The data set is classed as cell-based. As to conditions: 6 days of treatment. The method, boiled down:
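MLL-AF9-transformed murine bone marrow cells were treated for 6 days, and expression was then quantified by qRT-PCR. Itgam was normalised to 18S rRNA, and Hoxa9 and Meis1 to β-actin, each relative to DMSO-treated cells. Values are mean ± SD, n = 2.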

Another data set has as its system MV4;11 tumors. The experiment in a line: MV4. As to conditions: 45 mg/kg, once daily via ip, 2 weeks. Format: in vivo, mouse.
The nature of data set [6]: Phase II metabolism, detection of glucuronidation in blood plasma. As to conditions: blood plasma after iv administration, 15 mg/kg. Format: in vivo, mouse. The method, boiled down:
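Test compound was given iv at 15 mg/kg to mice. Glucuronide was detected in blood plasma by LC–MS/MS in positive-ion MRM mode, following the same handling used for the pharmacokinetic study.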

For `N#Cc1cc2cc(CN3CCC(Nc4ncnc5sc(CC(F)(F)F)cc45)CC3)ccc2n1CC(O)CO` (racemic) [3-(RS)], the cellular permeability result in [1] was “poor cellular permeability”.

In the case of `CO[C@@H](CO)Cn1c(C#N)cc2cc(CN3CCC(Nc4ncnc5sc(CC(F)(F)F)cc45)CC3)ccc21` [4-(R)], the efflux ratio in data set [1] is greater than 20.

Consider `N#Cc1cc2cc(CN3CCC(Nc4ncnc5sc(CC(F)(F)F)cc45)CC3)ccc2[nH]1` [Compound 1, 5-((4-((6-(2,2,2-Trifluoroethyl)thieno[2,3-d]pyrimidin-4-yl)-amino)piperidin-1-yl)methyl)-1H-indole-2-carbonitrile], for which, in data set [2], the “SI, selectivity index” value is given as less than 6. In addition, the Clobs in [3] (iv, 15 mg/kg) stood at 38.1 mL/min/kg. Also, the “off-target activity on a panel of kinases” value in the data set with panel of kinases was “did not show substantial off-target activity”. For the same compound, the “off-target activity on a panel of GPCRs” value in the data set with panel of GPCRs is on record as “did not show substantial off-target activity”.

For `N#Cc1cc2cc(CN3CCC(Nc4ncnc5sc(CC(F)(F)F)cc45)CC3)ccc2n1CC(N)=O` [Compound 7, 2-(2-Cyano-5-((4-((6-(2,2,2-trifluoroethyl)thieno[2,3-d]-pyrimidin-4-yl)amino)piperidin-1-yl)methyl)-1H-indol-1-yl)-acetamide], in [1], the cellular permeability result is “poor cellular permeability” and the efflux ratio was greater than 90.

Consider `Cc1c(CN2CCC(Nc3ncnc4sc(CC(F)(F)F)cc34)CC2)c(O)cc2[nH]c(C#N)cc12` [Compound 20, 6-Hydroxy-4-methyl-5-((4-((6-(2,2,2-trifluoroethyl)thieno-[2,3-d]pyrimidin-4-yl)amino)piperidin-1-yl)methyl)-1H-indole-2-carbonitrile], for which the GI50 in data set [2] was less than 200 nM. In data set [3] (iv, 15 mg/kg), the Clobs was 44.1 mL/min/kg. For the same compound, the cellular permeability result in data set [1] is given as “relatively high to moderate cellular permeability”.

For the compound `COc1cc2[nH]c(C#N)cc2c(C)c1CN1CCC(Nc2ncnc3sc(CC(F)(F)F)cc23)CC1` [Compound 21, 6-Methoxy-4-methyl-5-((4-((6-(2,2,2-trifluoroethyl)thieno-[2,3-d]pyrimidin-4-yl)amino)piperidin-1-yl)methyl)-1H-indole-2-carbonitrile], in [2], the GI50 is 100 nM. In addition, the Clobs in data set [3] (iv, 15 mg/kg) is 26.6 mL/min/kg. Also, the cellular permeability entry in data set [1] is “relatively high to moderate cellular permeability”.

For `Cc1c(CN2CCC(Nc3ncnc4sc(CC(F)(F)F)cc34)CC2)ccc2c1cc(C#N)n2CC(N)=O` [Compound 25, 2-(2-Cyano-4-methyl-5-((4-((6-(2,2,2-trifluoroethyl)thieno-[2,3-d]pyrimidin-4-yl)amino)piperidin-1-yl)methyl)-1H-indol-1-yl)acetamide], the cellular permeability entry in data set [1] is reported as “poor cellular permeability”.

For the compound `N#Cc1cc2cc(CN3CCC(Nc4ncnc5sc(CC(F)(F)F)cc45)CC3)c(O)cc2n1Cc1cn[nH]c1` [Compound 27, 1-((1H-Pyrazol-4-yl)methyl)-6-hydroxy-5-((4-((6-(2,2,2-trifluoroethyl)thieno[2,3-d]pyrimidin-4-yl)amino)piperidin-1-yl)methyl)-1H-indole-2-carbonitrile], the “ligand efficiency index (LE)” value at menin amounted to 0.28. For the same compound, the “SI, selectivity index” value in data set [2] was greater than 100. The “effect on growth of control cell line HM-2” value in [4] is “no effect”. In addition, the half-life in data set [3] (iv, 15 mg/kg, iv, 15 mg/kg) was roughly 1.6 h; in data set [3] (po, 30 mg/kg, po, 30 mg/kg), 1.6 h. The compound further had a Clobs in [3] (iv, 15 mg/kg) of 14.0 mL/min/kg. In the data set with HL-60 cells, the “effect on growth of control cell line HL-60” value was “no effect”. The “expression level of Itgam (differentiation marker)” value in data set [5] is given as “marked increase”. Besides, the “reduction in the MV4;11 tumor volume” value in the data set with MV4;11 tumors is reported as “about 80%”. The “reduction of the body weight” value in the data set on MV4;11 tumors is recorded as “less than 10%”. In addition, in data set [6], the “phase II metabolism” value was “undergoes glucuronidation”.

Turning to `COc1cc2c(cc(C#N)n2Cc2cn[nH]c2)c(C)c1CN1CCC(Nc2ncnc3sc(CC(F)(F)F)cc23)CC1` [Compound 31, 1-((1H-Pyrazol-4-yl)methyl)-6-methoxy-4-methyl-5-((4-((6-(2,2,2-trifluoroethyl)thieno[2,3-d]pyrimidin-4-yl)amino)-piperidin-1-yl)methyl)-1H-indole-2-carbonitrile], in data set [2], the GI50 was less than 200 nM. This compound also came in with a Clobs in data set [3] (iv, 15 mg/kg) of 15.0 mL/min/kg.
